# According to ChEMBL document CHEMBL3867457, “Cytotoxic Ceanothane- and Lupane-Type Triterpenoids from the Roots of Ziziphus jujuba” (J Nat Prod, 2016):
# Assay: Cytotoxicity against human HepG2 cells assessed as reduction in cell viability measured after 48 hrs by MTT assay
# Type: functional, cell-based
# Settings: HepG2, 48 h
# How it was run: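 HepG2 cells grown in DMEM with 10% FBS, penicillin/streptomycin, 5% CO2, 37 °C; seeded at 5 × 10^4 cells/mL, attached 12 h. Compounds in DMSO at 1, 5, 10, 25 μM for 48 h; docetaxel positive control. MTT added for 4 h, formazan dissolved in DMSO, absorbance 550 nm. Viability relative to control wells; IC50 with 95% CI by log-concentration regression; three independent replicates.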
row,Structure (SMILES),IC50 [µM]
1,C=C(C)[C@@H]1CC[C@]2(C(=O)O)CC[C@]3(C)[C@H](CC[C@@H]4[C@@]5(C)[C@H](C(=O)O)[C@H](OC(=O)c6ccc(O)cc6)C(C)(C)[C@@H]5CC[C@]43C)[C@@H]12,> 10
2,C=C(C)[C@@H]1CC[C@]2(C(=O)O)CC[C@]3(C)[C@H](CC[C@@H]4[C@@]5(C)C(C=O)=CC(C)(C)[C@@H]5CC[C@]43C)[C@@H]12,2
3,C=C(C)[C@@H]1CC[C@]2(C(=O)O)CC[C@]3(C(=O)O)[C@H](CC[C@@H]4[C@@]5(C)[C@@H](C(=O)OC)[C@H](O)C(C)(C)[C@@H]5CC[C@]43C)[C@@H]12,> 10
4,C=C(C)[C@@H]1CC[C@]2(C(=O)O)CC[C@]3(C)[C@H](CC[C@@H]4[C@@]5(C)C[C@@H](OC(=O)c6ccc(O)c(O)c6)[C@H](O)C(C)(C)[C@@H]5CC[C@]43C)[C@@H]12,> 10
5,C=C(C)[C@@H]1CC[C@]2(C(=O)O)CC[C@]3(C)[C@H](CC[C@@H]4[C@@]5(C)[C@@H](C(=O)O)[C@H](OC(=O)c6ccc(O)c(O)c6)C(C)(C)[C@@H]5CC[C@]43C)[C@@H]12,> 10
6,C=C(C)[C@@H]1CC[C@]2(C(=O)O)CC[C@]3(C)[C@H](CC[C@@H]4[C@@]5(C)C[C@@H](OC(=O)c6ccccc6)[C@H](O)C(C)(C)[C@@H]5CC[C@]43C)[C@@H]12,> 10
7,C=C(C)[C@@H]1CC[C@]2(C(=O)O)CC[C@]3(C)[C@H](CC[C@@H]4[C@@]5(C)C[C@@H](OC(=O)/C=C/c6ccc(O)cc6)[C@H](O)C(C)(C)[C@@H]5CC[C@]43C)[C@@H]12,2
8,C=C(C)[C@@H]1CC[C@]2(C(=O)O)CC[C@]3(C)[C@H](CC[C@@H]4[C@@]5(C)CC[C@H](O)C(C)(C)[C@@H]5CC[C@]43C)[C@@H]12 [BETULINIC ACID],5.9
9,C=C(C)[C@@H]1CC[C@]2(C(=O)O)CC[C@]3(C)[C@H](CC[C@@H]4[C@@]5(C)[C@H](C(=O)OC)[C@H](O)C(C)(C)[C@@H]5CC[C@]43C)[C@@H]12,> 10
10,C=C(C)[C@@H]1CC[C@]2(C(=O)O)CC[C@]3(C)[C@H](CC[C@@H]4[C@@]5(C)[C@@H](C(=O)O)[C@H](OC(=O)c6ccc(O)cc6)C(C)(C)[C@@H]5CC[C@]43C)[C@@H]12,> 10
11,C=C(C)[C@@H]1CC[C@]2(C(=O)O)CC[C@]3(C)[C@H](CC[C@@H]4[C@@]5(C)[C@@H](C(=O)O)[C@H](OC(=O)c6ccc(O)c(OC)c6)C(C)(C)[C@@H]5CC[C@]43C)[C@@H]12,> 10
12,C=C(C)[C@@H]1CC[C@]2(C(=O)O)CC[C@]3(C)[C@H](CC[C@@H]4[C@@]5(C)[C@@H](C(=O)OC)[C@H](OC(=O)c6ccc(O)c(OC)c6)C(C)(C)[C@@H]5CC[C@]43C)[C@@H]12,1.9
13,C=C(C)[C@@H]1CC[C@]2(C(=O)O)CC[C@]3(C(=O)O)[C@H](CC[C@@H]4[C@@]5(C)[C@@H](C(=O)OC)CC(C)(C)[C@@H]5CC[C@]43C)[C@@H]12,> 10
14,C=C(C)[C@@H]1CC[C@]2(C(=O)O)CC[C@]3(C)[C@H](CC[C@@H]4[C@@]5(C)C[C@@H](OC(=O)/C=C\c6ccc(O)cc6)[C@H](O)C(C)(C)[C@@H]5CC[C@]43C)[C@@H]12,2.1
15,C=C(C)[C@@H]1CC[C@]2(C(=O)O)CC[C@]3(C)[C@H](CC[C@@H]4[C@@]5(C)[C@@H](C(=O)OC)[C@H](OC(=O)c6ccc(O)c(O)c6)C(C)(C)[C@@H]5CC[C@]43C)[C@@H]12,2.8
16,C=C(C)[C@@H]1CC[C@]2(C(=O)O)CC[C@]3(C)[C@H](CC[C@@H]4[C@@]5(C)[C@H](C(=O)O)[C@H](OC(=O)c6ccc(O)c(OC)c6)C(C)(C)[C@@H]5CC[C@]43C)[C@@H]12,3.9
17,C=C(C)[C@@H]1CC[C@]2(C(=O)O)CC[C@]3(C)[C@H](CC[C@@H]4[C@@]5(C)C[C@@H](OC(=O)c6ccc(O)cc6)[C@H](O)C(C)(C)[C@@H]5CC[C@]43C)[C@@H]12,2.9
18,C=C(C)[C@@H]1CC[C@]2(C(=O)O)CC[C@]3(C)[C@H](CC[C@@H]4[C@@]5(C)C[C@@H](O)[C@H](O)C(C)(C)[C@@H]5CC[C@]43C)[C@@H]12 [ALPHITOLIC ACID],> 10
19,C=C(C)[C@@H]1CC=C2CC[C@]3(C(=O)O)[C@H](CC[C@@H]4[C@@]5(C)C=C[C@](C)(CO)[C@@H]5CC[C@]43C)[C@H]21,4.9
20,C=C(C)[C@@]12CC[C@@]3(CC[C@]4(C(=O)O)[C@H](CC[C@@H]5[C@@]6(C)[C@@H](C(=O)O)CC(C)(C)[C@@H]6CC[C@]54C)[C@H]31)C(=O)O2,> 10
21,CC(=O)O[C@@]12CO[C@@H]1C[C@H](O)[C@@]1(C)C(=O)[C@H](O)C3=C(C)[C@@H](OC(=O)[C@H](O)[C@@H](NC(=O)OC(C)(C)C)c4ccccc4)C[C@@](O)([C@@H](OC(=O)c4ccccc4)[C@H]21)C3(C)C [DOCETAXEL ANHYDROUS],8.3
22,C=C(C)[C@@H]1CC[C@]2(C(=O)O)CC[C@]3(C)[C@H](CC[C@@H]4[C@@]5(C)[C@@H](C(=O)O)[C@H](O)C(C)(C)[C@@H]5CC[C@]43C)[C@@H]12 [CEANOTHIC ACID],> 10
23,C=C(C)[C@@H]1CC[C@]2(C(=O)O)CC[C@]3(C)[C@H](CC[C@@H]4[C@@]5(C)[C@H](C(=O)O)[C@H](O)C(C)(C)[C@@H]5CC[C@]43C)[C@@H]12 [EPICEANOTHIC ACID],> 10
24,C=C(C)[C@@H]1CC[C@]2(C(=O)O)CC[C@]3(C(=O)O)[C@H](CC[C@@H]4[C@@]5(C)[C@@H](C(=O)O)CC(C)(C)[C@@H]5CC[C@]43C)[C@@H]12,> 10
25,C=C(C)[C@@H]1CC[C@]2(C(=O)O)CC[C@]3(C)[C@H](CC[C@@H]4[C@@]5(C)[C@@H](C(=O)O)[C@H](O)[C@](C)(CO)[C@@H]5CC[C@]43C)[C@@H]12,> 10
